Activity calls are given as the source filed them. The rule behind the calls is not given here.

One data set deals with SW480. Put plainly: Antiproliferative activity against human SW480 cells assessed as inhibition of cell growth incubated for 72 hrs by MTT assay. The format is functional, cell-based. As to conditions: SW480, 72 h. An outline of the steps: (§1)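 MTT assay in human tumour lines SW480 (colon), A549 (lung adenocarcinoma), MCF7 and MDA-MB-231 (breast), in non-tumorigenic breast MCF10A, and in human embryonic kidney Hek293 as non-tumour reference. Compounds tested at several concentrations for 72 h; IC50 derived from dose-response and given as mean ± error. Cisplatin as reference.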
(In general: Formazan colour is commonly taken as a measure of viable cells.)

Another data set deals with A549. Put plainly: Antiproliferative activity against human A549 cells assessed as inhibition of cell growth incubated for 72 hrs by MTT assay. It is filed as functional, cell-based. As to conditions: A549, 72 h. In outline: as §1
Data set [1] in a line: Cytotoxicity against HEK293 cells assessed as inhibition of cell growth incubated for 72 hrs by MTT assay. The format is toxicity, cell-based. As to conditions: human. An outline of the steps: as §1
The test system of data set [2] is MCF7. In words: Antiproliferative activity against human MCF7 cells assessed as inhibition of cell growth incubated for 72 hrs by MTT assay. It is filed as functional, cell-based. The settings on record: MCF7, 72 h. An outline of the steps:
as §1

Data set [3] relates to MDA-MB-231. In words: Antiproliferative activity against human MDA-MB-231 cells assessed as inhibition of cell growth incubated for 72 hrs by MTT assay. As to conditions: MDA-MB-231, 72 h. The format is functional, cell-based. In outline: as §1
For data set [4], the system named is MCF-10A. In words: Antiproliferative activity against human MCF-10A cells assessed as inhibition of cell growth incubated for 72 hrs by MTT assay. The format is functional, cell-based. In outline: as §1
In data set [5] the test system is MDA-MB-231. In words: Downregulation of LYPLA2 gene expression in human MDA-MB-231 cells at IC50 concentration incubated for 72 hrs by RT-PCR analysis. It is filed as functional, cell-based. An outline of the steps:
(§2)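 mRNA levels measured by qPCR in MCF7, MDA-MB-231 and MCF10A breast cells after compound treatment, against DMSO-treated vehicle control. LYPLA2 expression given as a ratio to GAPDH. Statistics by Brown-Forsythe and Welch ANOVA with Dunnett T3 correction; p < 0.05 and p < 0.01 marked.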

For data set [6], the system named is MCF-10A. Put plainly: Downregulation of LYPLA2 gene expression in human MCF-10A cells at IC50 concentration incubated for 72 hrs by RT-PCR analysis. It is filed as functional, cell-based. An outline of the steps:
as §2

Data set [7] has as its system MCF7. In words: Downregulation of LYPLA2 gene expression in human MCF7 cells at IC50 concentration incubated for 72 hrs by RT-PCR analysis. The format is functional, cell-based. An outline of the steps:
as §2

Data set [8] concerns MCF7. In words: Downregulation of EP300 gene expression in human MCF7 cells at IC50 concentration incubated for 72 hrs by RT-PCR analysis. The format is functional, cell-based.
Data set [9] has as its system MDA-MB-231. In words: Downregulation of EP300 gene expression in human MDA-MB-231 cells at IC50 concentration incubated for 72 hrs by RT-PCR analysis. The format is functional, cell-based.
A short description of data set [10]: Antiproliferative activity against human H199 cells assessed as inhibition of cell growth at 2.5 to 2 mM incubated for 24 hrs by MTT assay relative to control. The format is functional. The arrangement: scale not given: the % may be the effect or the level left. The settings on record: dose 2.5-2 mM, at 2 to 2.5 mM.
Data set [11] in a line: Antiproliferative activity against human SW182 cells assessed as inhibition of cell growth at 2.5 to 2 mM incubated for 24 hrs by MTT assay relative to control. It is filed as functional. The arrangement: scale not given: the % may be the effect or the level left. The settings on record: dose 2.5-2 mM, at 2 to 2.5 mM.

In general, IC50 refers to the concentration at which inhibition is half-maximal. Consider `O=C1N(Cc2cn(Cc3ccccc3)nn2)c2ccccc2[C@]1(O)c1ccccc1`, for which the values for the IC50 in the data set on SW480 and with A549 were 75.3 µM and above 100 µM, respectively. Moreover, the IC50 at 72 h in data set [1] is above 100 µM.
`O=C1N(Cc2cn(Cc3ccccc3)nn2)c2ccccc2[C@@]1(O)c1ccc2ccccc2c1`: the IC50 with SW480 was found to be 9.9 µM; in the data set with A549, 28.3 µM; with MCF7 [2], 1.75 µM; in the data set with MDA-MB-231 [3] it was 3.1 µM; in the data set on MCF-10A [4] it was 1.33 µM. In [1], the IC50 at 72 h stood at 12.4 µM. In addition, the result with MDA-MB-231 [5] and in the data set with MCF-10A [6] was Active.
`CC(C)[C@@H]1CC[C@@H](C)C[C@@H]1n1cc(CN2C(=O)C3(OCCO3)c3ccccc32)nn1`: the IC50 with SW480 and in the data set with A549 was above 100 µM throughout. Besides, the IC50 at 72 h in data set [1] is above 100 µM.
In the case of `CCCCn1cc(CN2C(=O)[C@@](O)(c3ccccc3)c3ccccc32)nn1`, the IC50 in the data set with SW480 and with A549 was above 100 µM in each case. In addition, the IC50 at 72 h in data set [1] was above 100 µM.
For `O=C1N(Cc2cn(Cc3ccccc3)nn2)c2ccccc2[C@@]1(O)c1ccccc1`, the IC50 with SW480 was 62.4 µM; in the data set with A549 it was above 100 µM. Also, the IC50 at 72 h in data set [1] is above 100 µM.
Consider `O=C1N(Cc2cn(Cc3ccccc3)nn2)c2ccccc2[C@@]1(O)c1ccsc1`, for which the IC50 in the data set on SW480 was 62.5 µM; in the data set with A549, 98 µM. For the same compound, in data set [1], the IC50 at 72 h was found to be 46.4 µM.
For `O=C1N(Cc2cn(Cc3ccccc3)nn2)c2ccccc2[C@]1(O)c1ccc(F)cc1`, in that order: 32.1 µM, 77.3 µM and 53.5 µM.
With `O=C1N(Cc2cn(Cc3ccccc3)nn2)c2ccc(Br)cc2[C@]1(O)c1ccccc1`, the IC50 in the data set with SW480 is 28.7 µM; in the data set on A549, 65.9 µM; in the data set on MCF7 [2], 1.49 µM; in the data set on MDA-MB-231 [3] it was 1.41 µM; with MCF-10A [4] it was 1.02 µM. Besides, the IC50 at 72 h in data set [1] was found to be 36.1 µM. Also, the result with MCF7 [7] and in the data set with MDA-MB-231 [5] was Active.
On to `Cc1ccc([C@]2(O)C(=O)N(Cc3cn(Cc4ccccc4)nn3)c3ccccc32)cc1`, for which the half-maximal inhibitory concentration (IC50) in the data set on SW480 and in the data set on A549 was above 100 µM each time. The IC50 at 72 h in [1] is above 100 µM.
In the case of `CC(C)[C@@H]1CC[C@@H](C)C[C@@H]1n1cc(CN2C(=O)C(=O)c3ccccc32)nn1`, the IC50 came to 8.9 µM in the data set with SW480; 53.8 µM in the data set on A549; 1.34 µM with MCF7 [2]; 1.79 µM in the data set with MDA-MB-231 [3]; 1.08 µM in the data set with MCF-10A [4]. Also, in data set [1], the IC50 at 72 h was 23.1 µM. Also, the result in the data set on MCF7 [8] and in the data set with MDA-MB-231 [9] was Active.
`CCCCn1cc(CN2C(=O)[C@](O)(c3ccccc3)c3ccccc32)nn1`: the IC50 with SW480 and with A549 was above 100 µM throughout. Also, the IC50 at 72 h in data set [1] was above 100 µM.
Regarding `O=C1C(=O)N(Cc2cn(Cc3ccccc3)nn2)c2ccccc21`, the IC50 in the data set with SW480 was determined as 32.2 µM; in the data set on A549, 54.7 µM; with MCF7 [2] it was 1.39 µM; in the data set with MDA-MB-231 [3] it was 2.95 µM; in the data set on MCF-10A [4], 1.8 µM. Moreover, the IC50 at 72 h in data set [1] is 63.7 µM. Also, the outcome in the data set with MCF7 [8] and in the data set with MDA-MB-231 [9] was Active.
Take `O=C1N(Cc2cn(Cc3ccccc3)nn2)c2ccc(Br)cc2[C@@]1(O)c1ccccc1`: the half-maximal inhibitory concentration (IC50) with SW480 was found to be 18.9 µM; with A549 it was 29.3 µM; in the data set on MCF7 [2] it was 2.04 µM; in the data set on MDA-MB-231 [3], 1.62 µM; with MCF-10A [4], 1.1 µM. In addition, in [1], the IC50 at 72 h worked out at 87.3 µM.
Take `COc1ccc([C@]2(O)C(=O)N(Cc3cn(Cc4ccccc4)nn3)c3ccccc32)cc1`: the results for the IC50 with SW480 and in the data set with A549 were 75.8 µM and above 100 µM, respectively. Also, the IC50 at 72 h in data set [1] was above 100 µM.
`O=C(Cn1cc(CN2C(=O)C(=O)c3ccccc32)nn1)Nc1nc2ccccc2s1`: the Activity in data set [10] and in data set [11] was above 50% throughout.
Take `O=C1N(Cc2cn(Cc3ccccc3)nn2)c2ccccc2[C@@]1(O)c1ccc(F)cc1`: the IC50 in the data set with SW480 is 28.2 µM; in the data set on A549, 72.1 µM. Besides, the IC50 at 72 h in [1] came out at 50.3 µM.
In the case of `Cc1ccc2c(c1)C(=O)C(=O)N2Cc1cn(Cc2ccccc2)nn1`, the half-maximal inhibitory concentration (IC50) with SW480 turned out to be 26.6 µM; in the data set on A549, 41.5 µM; in the data set on MCF7 [2], 1.5 µM; in the data set with MDA-MB-231 [3], 2.4 µM; in the data set on MCF-10A [4], 1.54 µM. Further, the IC50 at 72 h in data set [1] was 26.9 µM. Further, the outcome with MCF7 [8] and in the data set on MDA-MB-231 [9] was Active.
As to `COc1ccc([C@@]2(O)C(=O)N(Cc3cn(Cc4ccccc4)nn3)c3ccccc32)cc1`, the figures for the IC50 in the data set with SW480 and with A549 were 36.6 µM and 95.9 µM, respectively. In data set [1], the IC50 at 72 h was 38 µM.
`Cc1ccc2nc(NC(=O)Cn3cc(CN4C(=O)C(=O)c5ccccc54)nn3)sc2c1`: the Activity in data set [10] and in [11] was above 50% each time.
Regarding `O=C1N(Cc2cn(Cc3ccccc3)nn2)c2ccccc2[C@]1(O)c1ccsc1`, the IC50 in the data set with SW480 is 29.5 µM; with A549, above 100 µM. Also, in data set [1], the IC50 at 72 h is 64 µM.
On to `O=C1N(Cc2cn(Cc3ccccc3)nn2)c2ccccc2[C@@]1(O)c1cccc(O)c1`, for which the IC50 is 31.8 µM in the data set on SW480 and above 100 µM in the data set on A549. Also, the IC50 at 72 h in data set [1] is 33.7 µM.
For `O=C1N(Cc2cn(Cc3ccccc3)nn2)c2ccccc2[C@]1(O)c1ccc2ccccc2c1`, in that order: 8.7 µM, 23.5 µM and 14 µM.
As for `CS(=O)(=O)c1ccc2nc(NC(=O)Cn3cc(CN4C(=O)C(=O)c5ccccc54)nn3)sc2c1`, the Activity in [10] and in data set [11] was above 50% in each case.

Source of the values: ChEMBL document CHEMBL5108040, “N-1,2,3-Triazole-isatin derivatives: anti-proliferation effects and target identification in solid tumour cell lines” (RSC Med Chem, 2022).
